The source made the active and inactive calls. The calls are words filed in the database; no cut-off is given here.
Columns and labels:
[1] = test system: HeLa; assay: Induction of mitophagy in YFP-Parkin-transfected human HeLa cells assessed as effect on ubiquitin phosphorylation at 50 uM incubated for 24 hrs by Hoechst 33258 staining based immunofluorescence analysis; type: functional, cell-based
Summary of the method: (§1)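 YFP-Parkin-transfected HeLa cells were left untreated or exposed to 50 μM compound alone for 24 h. Cells were PFA-fixed, Triton-permeabilised and immunostained for pSer65-Ub and TOM20 with Hoechst. Confocal imaging assessed mitochondrial fragmentation, YFP-Parkin localisation and ubiquitin phosphorylation.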

[2] = test system: HeLa; assay: Induction of mitochondrial membrane depolarization in human HeLa cells overexpressing Parkin assessed as inhibition of niclosamide-induced OPA1 cleavage at 50 uM preincubated for 24 hrs followed by niclosamide stimulation and measured after 3 hrs by Western blot analysis; type: functional, cell-based; settings: time 27.0 hrs
[3] = molecular target: T1, Serine/threonine-protein kinase Pink1, mitochondrial (Tribolium castaneum) (UniProt D6WMX4); assay: Inhibition of recombinant Tribolium castaneum PINK1 using human ubiquitin as substrate assessed as substrate phosphorylation upto 100 uM
T1 sequence (whole entry): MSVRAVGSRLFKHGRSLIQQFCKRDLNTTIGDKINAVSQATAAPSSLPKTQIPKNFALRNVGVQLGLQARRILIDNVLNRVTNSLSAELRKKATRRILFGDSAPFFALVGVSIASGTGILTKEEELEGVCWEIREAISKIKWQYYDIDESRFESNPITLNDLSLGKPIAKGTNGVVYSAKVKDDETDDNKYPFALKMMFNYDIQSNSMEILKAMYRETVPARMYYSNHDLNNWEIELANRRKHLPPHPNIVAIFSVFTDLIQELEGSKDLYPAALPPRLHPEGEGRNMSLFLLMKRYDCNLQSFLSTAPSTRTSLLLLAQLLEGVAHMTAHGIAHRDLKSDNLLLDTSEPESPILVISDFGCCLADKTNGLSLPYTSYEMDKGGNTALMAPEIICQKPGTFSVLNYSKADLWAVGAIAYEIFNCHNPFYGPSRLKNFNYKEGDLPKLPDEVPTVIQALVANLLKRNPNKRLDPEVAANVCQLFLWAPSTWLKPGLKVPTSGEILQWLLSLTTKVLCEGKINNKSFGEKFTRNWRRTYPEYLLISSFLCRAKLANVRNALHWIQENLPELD

[4] = test system: HeLa; assay: Inhibition of CCCP-induced ubiquitin phosphorylation at serine 65 residue in human HeLa cells transfected with YFP-Parkin at 50 uM preincubated for 24 hrs followed by CCCP stimulation and measured after 1 hr hr by Hoechst 33258 staining based immunofluorescence analysis; type: cell-based; settings: time 25.0 hrs
Summary of the method: (§2)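 YFP-Parkin HeLa cells were pretreated with 50 μM compound for 24 h, then given 10 μM CCCP or niclosamide for 1 h. Cells were fixed in chilled 4% PFA, permeabilised with 0.1% Triton, blocked in BSA, then immunostained overnight at 4 °C for pSer65-Ub and TOM20 with Hoechst. YFP-Parkin was imaged by confocal microscopy (40× oil). pUb mitochondrial localisation was quantified from images.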

[5] = molecular target: Serine/threonine-protein kinase PINK1, mitochondrial (Homo sapiens) (UniProt Q9BXM7); assay: Activation of human PINK1 in human HeLa cells overexpressing Parkin assessed as phosphorylation of ubiquitin at serine 65 at 50 uM and measured after 24 hr by Western blot analysis; type: cell-based
Serine/threonine-protein kinase PINK1, mitochondrial (Homo sapiens), sequence (Q9BXM7 whole entry): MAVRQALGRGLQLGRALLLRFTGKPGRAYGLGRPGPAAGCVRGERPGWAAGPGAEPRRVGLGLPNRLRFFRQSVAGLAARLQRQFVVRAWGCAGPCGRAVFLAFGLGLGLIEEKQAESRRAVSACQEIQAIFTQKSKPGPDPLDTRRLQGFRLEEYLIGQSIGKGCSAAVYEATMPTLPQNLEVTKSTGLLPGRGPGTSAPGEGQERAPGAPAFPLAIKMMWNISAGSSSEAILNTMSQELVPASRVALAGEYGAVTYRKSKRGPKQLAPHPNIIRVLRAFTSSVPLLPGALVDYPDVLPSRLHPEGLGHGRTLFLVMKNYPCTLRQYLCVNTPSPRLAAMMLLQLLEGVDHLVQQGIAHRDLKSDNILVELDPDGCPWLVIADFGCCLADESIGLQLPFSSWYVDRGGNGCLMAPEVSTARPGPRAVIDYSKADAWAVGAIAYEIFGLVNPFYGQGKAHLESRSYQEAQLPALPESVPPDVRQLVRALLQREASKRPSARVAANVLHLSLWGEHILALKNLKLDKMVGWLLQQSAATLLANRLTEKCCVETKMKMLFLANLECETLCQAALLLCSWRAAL
Summary of the method: (§3)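 Parkin-transfected HeLa cells received 50 μM compound for 24 h. They were then either lysed directly or given 10 μM CCCP for 3 h before lysis. Lysates were immunoblotted for Ser65-phosphorylated ubiquitin, OPA1 cleavage and GAPDH. Untreated transfected and untransfected cells served as references.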

[6] = test system: MEF; assay: Induction of mitophagy in PINK1 knockout mouse immortalized MEF cells overexpressing HA-tagged Parkin assessed as increase in mitophagy at 5 uM incubated for 16 hrs by flow cytometry analysis; type: functional, cell-based
Summary of the method: (§4)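 Immortalised MEFs from PINK1 WT or KO mito-QC littermate embryos, overexpressing HA-Parkin, were treated for 16 h. Cells were trypsinised, fixed in 3.7% formaldehyde/200 mM HEPES pH 7.0 and analysed by flow cytometry (≥2 × 10^4 cells). Living cells were gated on scatter, and the untreated-condition gate was applied to all conditions. Percent cells undergoing mitophagy was taken from the GFP/mCherry ratio; n = 3, two-way ANOVA with Sidak test.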

[7] = molecular target: T1, Serine/threonine-protein kinase Pink1, mitochondrial (Tribolium castaneum); assay: Inhibition of recombinant Tribolium castaneum PINK1 using human Parkin as substrate assessed as substrate phosphorylation upto 100 uM
[8] = test system: HeLa; assay: Inhibition of niclosamide-induced ubiquitin phosphorylation at serine 65 residue in human HeLa cells transfected with YFP-Parkin at 50 uM preincubated for 24 hrs followed by niclosamide stimulation and measured after 1 hr hr by Hoechst 33258 staining based immunofluorescence analysis; type: cell-based; settings: time 25.0 hrs; summary of the method: as §2
[9] = test system: HeLa; assay: Induction of mitophagy in human HeLa cells transfected with YFP-Parkin assessed as effect on Parkin localization at 50 uM incubated for 24 hrs by Hoechst 33258 staining based immunofluorescence analysis; type: functional, cell-based; summary of the method: as §1
[10] = test system: HeLa; assay: Induction of mitophagy in human HeLa cells transfected with YFP-Parkin assessed as effect on mitochondrial fragmentation at 50 uM incubated for 24 hrs by Hoechst 33258 staining based immunofluorescence analysis; type: functional, cell-based; summary of the method: as §1
[11] = test system: HeLa; assay: (§5) Induction of mitochondrial membrane depolarization in human HeLa cells transfected with YFP-Parkin assessed as prevention of CCCP induced mitochondrial membrane potential loss at 50 uM preincubated for 24 hrs followed by CCCP stimulation and measured after 1 hr by Hoechst 33258 staining based immunofluorescence analysis; type: functional, cell-based; settings: time 25.0 hrs
Summary of the method: (§6)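 Mitochondrial membrane potential was read in YFP-Parkin HeLa cells pretreated with 50 μM compound for 24 h, then given 10 μM niclosamide or CCCP for 1 h. Medium was replaced with 5 nM TMRM plus Hoechst for 30 min at 37 °C in the dark. After a PBS wash, live cells were imaged by confocal microscopy at 37 °C, 5% CO2.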

[12] = test system: HeLa; assay: as §5, with “niclosamide” for “CCCP”; type: functional, cell-based; settings: time 25.0 hrs; summary of the method: as §6
[13] = test system: HeLa; assay: Inhibition of niclosamide-induced ubiquitin phosphorylation at serine 65 residue in human HeLa cells transfected with YFP-Parkin at 50 uM preincubated for 24 hrs followed by niclosamide stimulation and measured after 1 hr hr by Western blot analysis; type: cell-based; settings: time 25.0 hrs
Summary of the method: (§7)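 YFP-Parkin-transfected HeLa cells were pretreated with 50 μM compound (24 h per legend, 23 h per methods), then given 10 μM CCCP or niclosamide for 1 h. Lysis used AP buffer (Tris pH 7.5, IGEPAL, protease/phosphatase inhibitors). Blots were on PVDF, milk-blocked, primary antibody overnight at 4 °C, HRP detection; probed for pUb, LC3B-I/-II and α-tubulin.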

[14] = test system: HeLa; assay: Inhibition of CCCP-induced ubiquitin phosphorylation at serine 65 residue in human HeLa cells transfected with YFP-Parkin at 50 uM preincubated for 24 hrs followed by CCCP stimulation and measured after 1 hr hr by Western blot analysis; type: cell-based; settings: time 25.0 hrs; summary of the method: as §7
[15] = test system: MEF; assay: Induction of mitophagy in wild-type PINK1 harboring mouse immortalized MEF cells overexpressing HA-tagged Parkin assessed as increase in mitophagy at 5 uM incubated for 16 hrs by flow cytometry analysis; type: functional, cell-based; summary of the method: as §4
[16] = test system: HeLa; assay: Induction of mitochondrial membrane depolarization in human HeLa cells overexpressing Parkin assessed as inhibition of CCCP-induced OPA1 cleavage at 50 uM preincubated for 24 hrs followed by CCCP stimulation and measured after 3 hrs by Western blot analysis; type: functional, cell-based; settings: time 27.0 hrs; summary of the method: as §3
[17] = test system: HeLa; assay: Inhibition of ubiquitin phosphorylation in CCCP stimulated human HeLa cells overexpressing Parkin assessed as reduction in CCCP-induced ubiquitin phosphorylation at serine 65 at 50 uM preincubated for 24 hrs followed by CCCP stimulation for 3 hr by Western blot analysis; type: cell-based; settings: time 27.0 hrs; summary of the method: as §3
[18] = molecular target: Serine/threonine-protein kinase PINK1, mitochondrial (Homo sapiens) (UniProt Q9BXM7); assay: Activation of PINK1 in human HeLa cells transfected with Parkin assessed as increase in Parkin phosphorylation at serine 65 at 50 uM incubated for 1 hr by Western blot analysis; type: cell-based
Summary of the method: (§8)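 HeLa cells transfected with Parkin were exposed to 50 μM compound for 1 h, with 10 μM CCCP for 3 h as a control. Cells were then lysed and immunoblotted for pSer65 Parkin, total Parkin, OPA1 and GAPDH (loading control). Untreated transfected and untransfected cells were included. Blots are representative of three repeat experiments.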

[19] = molecular target: Serine/threonine-protein kinase PINK1, mitochondrial (Mus musculus) (UniProt Q99MQ3); assay: Activation of mouse PINK1 in mouse astrocytes assessed increase in ubiquitin serine 65 phosphorylation at 50 uM incubated for 24 hrs by ELISA analysis; type: cell-based; settings: Astrocyte, filed as activator
Serine/threonine-protein kinase PINK1, mitochondrial (Mus musculus), sequence (Q99MQ3 whole entry): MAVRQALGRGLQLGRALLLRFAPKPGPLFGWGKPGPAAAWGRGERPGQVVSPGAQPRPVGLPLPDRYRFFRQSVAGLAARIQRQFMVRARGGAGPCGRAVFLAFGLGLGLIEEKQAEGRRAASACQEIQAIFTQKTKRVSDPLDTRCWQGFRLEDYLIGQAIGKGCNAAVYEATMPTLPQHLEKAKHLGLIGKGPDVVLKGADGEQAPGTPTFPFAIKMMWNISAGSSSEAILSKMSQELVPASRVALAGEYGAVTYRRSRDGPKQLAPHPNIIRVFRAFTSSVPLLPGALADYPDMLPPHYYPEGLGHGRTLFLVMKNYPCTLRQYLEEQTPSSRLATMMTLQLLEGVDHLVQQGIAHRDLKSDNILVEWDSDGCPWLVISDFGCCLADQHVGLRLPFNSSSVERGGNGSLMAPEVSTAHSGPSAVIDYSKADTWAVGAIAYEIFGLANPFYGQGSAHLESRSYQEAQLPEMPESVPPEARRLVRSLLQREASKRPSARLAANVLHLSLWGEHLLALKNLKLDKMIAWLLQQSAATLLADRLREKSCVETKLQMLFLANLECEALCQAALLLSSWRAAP
Summary of the method: (§9)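 Primary cortical astrocytes came from postnatal day 3 C57BL/6J pups and were used at 70–90% confluence (7–10 days in vitro). Lysates (HEPES/NP-40 lysis, pellet resuspended in RIPA) went to pS65-Ub ELISA. Signal was normalised per μg protein (BCA); mean ± SEM, n = 8.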

[20] = molecular target: Serine/threonine-protein kinase PINK1, mitochondrial (Mus musculus) (UniProt Q99MQ3); assay: Activation of mouse PINK1 in mouse astrocytes assessed ubiquitin serine 65 phosphorylation at 50 uM preincubated for 24 hrs followed by valinomycin treatment for 5 hrs by ELISA; type: cell-based; settings: Astrocyte, time 29.0 hrs; summary of the method: as §9
[21] = molecular target: Serine/threonine-protein kinase PINK1, mitochondrial (Homo sapiens) (UniProt Q9BXM7); assay: Activation of PINK1 in human HeLa cells transfected with Parkin assessed as prevention of OPA1 cleavage at 50 uM incubated for 1 hr by Western blot analysis; type: cell-based; summary of the method: as §8
[22] = molecular target: Serine/threonine-protein kinase PINK1, mitochondrial (Homo sapiens) (UniProt Q9BXM7); assay: Activation of human PINK1 in human HeLa cells overexpressing Parkin assessed as phosphorylation of ubiquitin at serine 65 at 10 uM and measured after 3 hr by Western blot analysis; type: cell-based; settings: filed as activator
Summary of the method: (§10)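 Parkin-transfected HeLa (DMEM, 10% FBS, 37 °C, 5% CO2) treated 3 h with 10 μM agent (CCCP control arm), with or without 24 h pre-treatment at 50 μM. Lysed in Tris pH 7.5 buffer with phosphatase/protease inhibitors, protein by Bradford, boiled in SDS buffer, immunoblotted for pUb Ser65, OPA1 (cleavage as depolarization read-out) and GAPDH loading control.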

[23] = test system: HeLa; assay: Induction of mitochondrial membrane depolarization in human HeLa cells overexpressing Parkin assessed as OPA1 cleavage at 10 uM and measured after 3 hrs by Western blot analysis; type: functional, cell-based; summary of the method: as §10
[24] = test system: MEF; assay: Induction of mitophagy in wild-type PINK1 harboring mouse immortalized MEF cells overexpressing HA-tagged Parkin assessed as increase in mitophagy at 20 uM incubated for 16 hrs by flow cytometry analysis; type: functional, cell-based
Summary of the method: (§11)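 Immortalized MEFs from littermate PINK1 WT or KO mito-QC embryos (mCherry-GFP-FIS1 reporter), overexpressing HA-Parkin; 2.5 × 10^5 cells seeded day before, treated 16 h. Trypsinized, fixed in 3.7% formaldehyde/200 mM HEPES pH 7.0, ≥2 × 10^4 cells acquired by flow cytometry; live cells gated, percent mitophagy from GFP/mCherry ratio using untreated-cell gate; n = 3; two-way ANOVA with Sidak test.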

[25] = test system: MEF; assay: Induction of mitophagy in PINK1 knockout mouse immortalized MEF cells overexpressing HA-tagged Parkin assessed as increase in mitophagy at 20 uM incubated for 16 hrs by flow cytometry analysis; type: functional, cell-based; summary of the method: as §11
[26] = test system: HeLa; assay: Induction of mitophagy in human HeLa cells transfected with YFP-Parkin assessed as parkin localization in mitochondria at 50 uM preincubated for 24 hrs followed by CCCP stimulation and measured after 1 hr hr by Hoechst 33258 staining based immunofluorescence analysis; type: functional, cell-based; summary of the method: as §2

| Structure (SMILES) | Activity [1] | inhibition [4] | Activity [9] | Activity [10] | Activity [18] | Activity [19] | Activity [20] | Activity ([18]; filed as activator) | Activity [21] | other results |
| --- | --- | --- | --- | --- | --- | --- | --- | --- | --- | --- |
| OC[C@H]1O[C@@H](n2cnc3c(NCc4ccco4)ncnc32)[C@H](O)[C@@H]1O | inactive | Active | inactive | inactive |  |  |  |  |  | inhibition [2]: inactive; inhibition [3]: inactive; Activity [5]: inactive; Activity [6]: inactive; inhibition [7]: inactive; inhibition [8]: Active; Activity [11]: inactive; Activity [12]: inactive; inhibition [13]: Active; inhibition [14]: Active; Activity [15]: Active; inhibition [16]: inactive; inhibition [17]: Active |
| Oc1ccc(CCNc2ncnc3[nH]cnc23)cc1 |  |  |  |  | inactive |  |  |  |  |  |
| c1coc(CNc2ncnc3[nH]cnc23)c1 |  |  |  |  |  | Active | inactive |  |  | Activity [5]: inactive; inhibition [17]: inactive |
| OC[C@H]1O[C@@H](n2cnc3c(NC4CCCC4)ncnc32)[C@H](O)[C@@H]1O |  |  |  |  |  |  |  | Active | inactive |  |
| N#CC(C#N)=NNc1cccc(Cl)c1 |  |  |  |  |  |  |  |  |  | Activity [22]: Active; Activity [23]: Active; Activity [24]: Active; Activity [25]: inactive |
| c1nc(NC2CCCC2)c2nc[nH]c2n1 |  |  |  |  | inactive |  |  |  |  |  |
| CNc1ncnc2c1ncn2[C@@H]1O[C@H](CO)[C@@H](O)[C@H]1O | inactive | inactive | inactive | inactive |  | Active | inactive | Active | inactive | Activity [26]: inactive |
| CNc1ncnc2[nH]cnc12 |  |  |  |  | inactive |  |  |  |  |  |
| OC[C@H]1O[C@@H](n2cnc3c(NCc4ccccc4)ncnc32)[C@H](O)[C@@H]1O | inactive | Active | inactive | inactive |  | Active | inactive | Active | inactive | inhibition [3]: inactive; Activity [6]: inactive; Activity [26]: Active; inhibition [7]: inactive; Activity [15]: Active |

— ChEMBL document CHEMBL5352504, “PINK1-Dependent Mitophagy Inhibits Elevated Ubiquitin Phosphorylation Caused by Mitochondrial Damage” (J Med Chem, 2023)
